TAAR1 antag: human TAAR1 antagonism; CHO RD-HGA16 TAAR1, Fluo-8 calcium fluorescence, antagonist; AID 624466; inhibition, % at 3 µM; 1.5% of 360,000 active;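 active = inhibition above a per-plate cutoff, the mean inhibition of test compounds on that plate plus 3 SD, cut at about 49% in these data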;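 also: 0% = DMSO plus EC80 beta-PEA response and 100% = DMSO alone without agonist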
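Test system – hTAAR1-expressing CHO RD-HGA16 cells, Gα16-coupled · Reagent – β-PEA at EC80 concentration, post-compound challenge · Compound dosing – 3 µM, single point · Timing – 140 s kinetic read after compound, 140 s after agonist · Detection – Fluo-8 intracellular calcium dye fluorescence, real-time kinetic reads · Control set – DMSO and EC80 PEA controls · Repeats – n of 1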
OXTR potentiator: human OXTR potentiation; activation, % at 3 µM; AID 2445; CHO-OTR cells, Fluo-8 calcium fluorescence, potentiator mode; 0% = oxytocin EC15, 100% = EC100; 0.061% of 320,000 active;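 active = activation above that plate's cutoff, the mean activation of tested compounds plus 3 SD, cut at about 6.6% in these data, passing the limit was not always enough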;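 also: 100% uses oxytocin at 75 nM as the full agonist control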
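Assay system: CHO-OTR cells, human receptor / Also added: oxytocin at about EC15, sub-maximal agonist stimulus / Dosing: single dose, 3.0 µM nominal final compound concentration / Incubation: 6 min pre-incubation, 100 s read / Technique: Fluo-8 calcium dye fluorescence / Read-out: % activation vs EC15 and EC100 oxytocin / Benchmarks: EC15 oxytocin low, 75 nM oxytocin high / Replicates: singlicate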
TAAR1 agonist: agonists of human TAAR1. Q96RJ0. 0.99% of 360,000 active. activation, % at 3 µM. CHO RD-HGA16 TAAR1, Fluo-8 calcium fluorescence; vehicle wells 0%, saturating PEA agonist 100%;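 active = activation above the mean activation of all test compounds in the run plus 3 SD, cut at about 38% in these data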
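Test system: RD-HGA16 (CHO) cells co-expressing Gα16 and hTAAR1 / Benchmarks: DMSO vehicle as 0%, PEA at EC100 as 100% / Repeats: no replicates (n 1) / Measure: % activation from peak over basal fluorescence ratio, DMSO-to-PEA scaled / Timing: 17-24 h plating, Fluo-8 75 min 37 °C, 30 min RT / Technique: kinetic Fluo-8 calcium fluorescence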
V1aR counter: counter-screen for oxytocin receptor agonists: human V1a receptor agonists. activation, % at 3 µM. CHO-V1R cells, Fluo-8 calcium fluorescence, agonist mode; 0% DMSO, 100% 3 nM vasopressin. 0.25% of 320,000 active. AID 2797;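 active = activation above the mean activation of all tested compounds plus 3 SD, per screening run, cut at about 20% in these data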;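 also: signal is peak over basal fluorescence ratio across a 100 second FLIPR read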
Target sequence (P37288 whole entry, looked up): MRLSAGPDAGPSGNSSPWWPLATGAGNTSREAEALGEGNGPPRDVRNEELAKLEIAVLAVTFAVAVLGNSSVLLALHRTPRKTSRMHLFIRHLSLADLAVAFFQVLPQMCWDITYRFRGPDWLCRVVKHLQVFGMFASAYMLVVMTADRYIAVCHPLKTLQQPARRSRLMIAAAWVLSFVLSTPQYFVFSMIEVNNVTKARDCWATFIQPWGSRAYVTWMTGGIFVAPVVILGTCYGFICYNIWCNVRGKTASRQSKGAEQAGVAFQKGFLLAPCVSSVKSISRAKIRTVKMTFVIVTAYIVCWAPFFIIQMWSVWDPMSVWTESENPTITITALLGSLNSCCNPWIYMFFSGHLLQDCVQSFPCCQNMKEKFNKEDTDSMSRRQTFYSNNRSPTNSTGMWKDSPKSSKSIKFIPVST
OXTR ag: activates the human oxytocin receptor; P30559; activation, % at 3 µM; 0.32% of 320,000 active; CHO-OTR cells, Fluo-8 calcium fluorescence; normalized: DMSO 0%, oxytocin 100%;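 active = activation above the mean of all tested compounds plus 3 SD, cutoff set per screening run, cut at about 20% in these data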;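 also: peak over basal fluorescence ratio from a 100 s FLIPR kinetic read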
nonsel antag count: nonselective antagonism, TAAR1 counter-screen; shares compounds with TAAR1 antag; counterscreen cell line, calcium fluorescence, antagonist mode; inhibition, % at 3 µM; 77% of 2,400 active; AID 651780; in the data active = inhibition above about 22%;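 also: CHO-Ga16 host cells stimulated with ATP at an EC80 level; 0% = agonist EC80 plus vehicle and 100% = vehicle without agonist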
TAAR1 ant conf: human TAAR1 antagonism, confirmed | shares compounds with TAAR1 antag | TAAR1-expressing cells, fluorescence antagonist read-out | inhibition, % at 3 µM | 40% of 2,400 active; in the data active = inhibition above about 49%;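 also: CHO-Ga16 host cells challenged with agonist PEA near its EC80; 0% = agonist at EC80 plus vehicle and 100% = vehicle with no agonist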
Ga16 nonsel ag: nonselective Ga16 agonist in TAAR1 antagonist counter-screen; shares compounds with TAAR1 antag; 18% of 2,400 active; Ga16-expressing cells, calcium fluorescence, agonist counterscreen; activation, % at 3 µM; in the data active = activation above about 12%;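 also: 0% = vehicle wells and 100% = saturating stimulus response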
TAAR1 ag counter: counter-screen for human TAAR1 antagonists: TAAR1 agonists; shares compounds with TAAR1 antag; hTAAR1 cell line, fluorescence activation, agonist mode; activation, % at 3 µM; 2% of 2,400 active; AID 651955; in the data active = activation above about 37%;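 also: CHO cells stably expressing TAAR1 with calcium dye readout; 0% = DMSO vehicle and 100% = full agonist response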
Numbers without * were called inactive; / = not tested or not shown. Hits are enriched below; roughly 2.3% of the tested compounds scored in any of these assays.

SMILES	TAAR1 antag	OXTR potentiator	TAAR1 agonist	V1aR counter	OXTR ag	nonsel antag count	TAAR1 ant conf	Ga16 nonsel ag	TAAR1 ag counter
CC(C)Cn1c(N)c(C(=O)COC(=O)[C@H](C)NC(=O)c2ccccc2Cl)c(=O)n(C)c1=O	-2	-12	4	7	3	/	/	/	/
Cn1c(/C=C(\C#N)C(N)=S)ccc1-c1ccc(Br)cc1	67*	/	10	/	/	25*	39	6	15
CCCCN(C)C(=O)C(Cc1ccccc1)NS(=O)(=O)c1ccc2c(c1)c(=O)n(C)c(=O)n2C (stereo unspecified)	67*	-8	22	2	2	31*	46	11	13
CC(=O)c1ccc(N2CCN(C(=O)c3cc4c(C)nc5ccccc5c4o3)CC2)cc1	3	-12	10	5	4	/	/	/	/
CN1OC[C@@H]2CN(C(=O)Nc3ccccc3)[C@H](c3ccc(N4CCCCC4)cc3)C[C@@H]21	-10	/	3	/	/	/	/	/	/
CCCCN(C=O)c1c(CC)nc2ccc(C(=O)N3CCN(C(C)=O)CC3)cn12	3	/	1	/	/	/	/	/	/
Cc1ccccc1NS(=O)(=O)c1ccc(C(=O)N2CCCCCC2)cc1	-4	-13	21	6	5	/	/	/	/
COc1ccc(NC(=O)COC(=O)/C=C/c2cnc3ccccc3n2)cc1	-4	2	3	0	-1	/	/	/	/
CN(C)S(=O)(=O)c1cc(NC(=O)CNCCN2CCOCC2)ccc1Cl	105*	-3	0	0	0	8	-3	3	5
CCCCOCC1CN(CCCC)S(=O)(=O)c2c(F)cccc2O1 (stereo unspecified)	9	/	3	/	/	/	/	/	/
O=C(NCc1ccc2c(c1)OCO2)C(=O)NC1CCCCC1	-21	-12	4	-1	1	/	/	/	/
C[C@@H]1CN([C@H](C)CO)S(=O)(=O)c2ccc(C#Cc3ccccc3F)cc2O[C@H]1CN(C)C(=O)c1ccc2c(c1)OCO2	73*	/	34	/	/	34*	59*	12*	17
Cc1ccc(C2=NN(C(=O)CCCC(=O)O)C(c3ccc4c(c3)OCO4)C2)cc1 (stereo unspecified)	-4	-13	1	0	1	/	/	/	/
O=C(O)/C(=C\C(=O)c1ccccc1)Nc1ccccc1	/	-1	/	0	1	/	/	/	/
Cc1nn(-c2ccccn2)c2c1-c1nc(N3CCOCC3)ncc1CC2	70*	-7	15	0	-2	27*	49*	6	5
CN(Cc1ccco1)C(=O)c1cc2c(s1)-c1ccc(Cl)cc1S(=O)(=O)C2	13	-19	2	2	4	/	/	/	/
CCOc1ccc(N2CC(C(=O)N3CCN(C(=O)c4ccco4)CC3)CC2=O)cc1 (stereo unspecified)	-6	-1	0	0	-1	/	/	/	/
CC(C)C(C)NC(=O)Cn1cnc2c(oc3ccccc32)c1=O (stereo unspecified)	-1	-1	2	0	1	/	/	/	/
Cn1c(=O)c2cc(NC(=O)CCc3ccccc3)ccc2n1-c1ccccc1F	29	/	2	/	/	/	/	/	/
CCOC1=C(C#N)CC2(CC1)c1ccccc1-c1ccccc12	71*	/	3	/	/	24*	41	5	7
COC(=O)[C@]1(C)CCC[C@@]2(C)C3CC[C@@]4(C)C[C@]3(CCC21)CC(=O)N4Cc1ccc(OC)cc1 (stereo partly specified)	12	-4	9	0	-1	/	/	/	/
COc1ccc(Cl)cc1NC(=O)CN(C)C(=O)c1cn(-c2ccccc2)nc1-c1cccnc1	58*	-10	13	2	-1	33*	47	7	5
CCC(=O)OCC(=O)c1c(N)n(Cc2ccccc2)c(=O)n(C)c1=O	-7	-4	4	1	0	/	/	/	/
COc1ccc2c(c1)CC/C(=C\c1ccc(OC)c(Cn3cccn3)c1)C2=O	60*	-20	12	7	7	34*	51*	8	9
Cc1ccc2nc(-c3ccc(NC(=O)CSc4nc(N)cc(=O)[nH]4)cc3)sc2c1	103*	-1	0	0	0	11	0	2	3
SMILES	TAAR1 antag	OXTR potentiator	TAAR1 agonist	V1aR counter	OXTR ag	nonsel antag count	TAAR1 ant conf	Ga16 nonsel ag	TAAR1 ag counter
Cc1nc(N2CCN(C)CC2)c2sc(=S)n(-c3ccccc3)c2n1	0	-1	-1	0	-1	/	/	/	/
COc1cccc(-c2ncn(CCc3ccccc3OC)c2CC(C)C)c1	62*	/	11	/	/	39*	49*	8	38*
COc1ccc(-c2cc(C(=O)N(C)Cc3cccc(OC)c3OC)c3ccccc3n2)cc1OC	62*	-3	12	0	-2	28*	48	6	7
Cc1cccc(C2N=C(N)Nc3nc4ccccc4n32)c1 (stereo unspecified)	-1	-1	1	0	1	/	/	/	/
O=C(CNC(=O)c1ccc(Br)o1)Nc1cccc(-c2cnc3ccccc3n2)c1	64*	-10	20	-1	-1	33*	52*	12*	10
O=C(Nc1cccc(-c2cnc3ccccc3n2)c1)c1ccco1	54*	-12	9	-2	-2	17	34	7	3
COC(=O)c1c(-c2ccc(F)cc2)csc1NC(=O)c1ccco1	58*	-5	0	0	-2	4	25	2	6
COc1cccc(N2CCN(C(=O)CCc3nnc4ccc(N5CCCC5)nn34)CC2)c1	2	-8	2	-1	-3	/	/	/	/
COCCOc1ccc(C(F)(F)F)cc1NC(=O)c1ccc(F)cc1	4	-8	24	0	-2	/	/	/	/
Cc1ccc(OCC(=O)Nc2ccc(N3CCN(C(=O)c4ccco4)CC3)cc2)cc1C	40	-31	9	8	8	/	/	/	/
COc1cccc(NC(=O)Nc2ccc(C(C)(C)C)cc2)c1	87*	/	13	/	/	51*	76*	14*	13
Cc1cc2occ(CC(=O)N(CC(C)C)c3c(N)n(Cc4ccccc4)c(=O)[nH]c3=O)c2cc1C	-28	-7	3	-1	0	/	/	/	/
CCSC1=C(C#N)C(c2ccccc2Cl)C(C(=O)c2cccs2)C(O)(C(F)(F)F)N1 (stereo unspecified)	-11	-22	0	2	0	/	/	/	/
